From ChEMBL document CHEMBL1157888, “New 5-HT(1A) receptor ligands containing a N'-cyanoisonicotinamidine nucleus: synthesis and in vitro pharmacological evaluation” (Bioorg Med Chem Lett, 2010)

How the values were obtained:
[1] = target: T1, 5-hydroxytryptamine receptor 2C (Rattus norvegicus, UniProt P08909); assay: Displacement of [3H]mesulergine from 5-HT2C receptor in Sprague-Dawley rat brain cortex after 15 mins
T1 sequence (P08909 whole entry): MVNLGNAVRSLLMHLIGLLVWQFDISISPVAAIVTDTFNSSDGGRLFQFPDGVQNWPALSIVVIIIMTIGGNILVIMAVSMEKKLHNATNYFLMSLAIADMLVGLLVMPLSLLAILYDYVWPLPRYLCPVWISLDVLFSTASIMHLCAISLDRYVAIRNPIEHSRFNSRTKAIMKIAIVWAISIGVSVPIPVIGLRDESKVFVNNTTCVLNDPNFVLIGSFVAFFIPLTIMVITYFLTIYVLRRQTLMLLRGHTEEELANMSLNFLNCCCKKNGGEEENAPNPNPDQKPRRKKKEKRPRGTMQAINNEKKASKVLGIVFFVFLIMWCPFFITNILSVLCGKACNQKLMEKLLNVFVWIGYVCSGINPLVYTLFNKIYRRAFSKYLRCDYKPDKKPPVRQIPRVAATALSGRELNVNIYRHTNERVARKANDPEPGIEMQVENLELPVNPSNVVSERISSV
Summary of the method: (§1)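 Radioligand competition binding. Compounds were dissolved in ethanol or in 5% DMSO, and blank runs checked 5% DMSO for interference with binding. Six test-compound concentrations, each in triplicate, gave IC50 values by curve fitting. Ki was calculated by Cheng–Prusoff, Ki = IC50/(1 + S/KD), where S is the hot-ligand concentration and KD came from Scatchard analysis for each labeled ligand.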

[2] = target: 5-hydroxytryptamine receptor 2A (Rattus norvegicus, UniProt P14842); assay: Displacement of [3H]ketanserin hydrochloride from 5-HT2A receptor in Sprague-Dawley rat brain cortex after 15 mins; summary of the method: as §1
[3] = target: T2, 5-hydroxytryptamine receptor 1A (Rattus norvegicus, UniProt P19327); assay: Displacement of [3H]-8-OH-DPAT from 5-HT1A receptor in Sprague-Dawley rat brain cortex after 30 mins liquid scintillation spectrometer; format: tissue-based, Cerebral cortex; summary of the method: as §1
T2 sequence (P19327 whole entry): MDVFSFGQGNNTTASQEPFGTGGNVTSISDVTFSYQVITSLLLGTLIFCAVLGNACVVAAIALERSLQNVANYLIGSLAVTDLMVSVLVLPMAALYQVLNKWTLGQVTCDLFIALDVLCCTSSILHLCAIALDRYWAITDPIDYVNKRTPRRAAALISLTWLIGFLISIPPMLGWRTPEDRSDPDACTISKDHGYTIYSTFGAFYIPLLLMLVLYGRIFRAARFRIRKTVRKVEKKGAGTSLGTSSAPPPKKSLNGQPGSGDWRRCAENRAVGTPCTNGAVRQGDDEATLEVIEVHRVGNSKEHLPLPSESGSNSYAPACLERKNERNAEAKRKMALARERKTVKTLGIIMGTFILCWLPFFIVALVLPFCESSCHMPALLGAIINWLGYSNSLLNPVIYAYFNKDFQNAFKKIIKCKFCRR

[4] = target: T3, Adrenergic receptor alpha-2 (Rattus norvegicus, UniProt P22086+P19328+P22909); assay: Displacement of [3H]yohimbine from alpha 2 adrenergic receptor in rat brain cortex after 30 mins by liquid scintillation counting; format: tissue-based; summary of the method: as §1
T3 sequence (P22086 whole entry): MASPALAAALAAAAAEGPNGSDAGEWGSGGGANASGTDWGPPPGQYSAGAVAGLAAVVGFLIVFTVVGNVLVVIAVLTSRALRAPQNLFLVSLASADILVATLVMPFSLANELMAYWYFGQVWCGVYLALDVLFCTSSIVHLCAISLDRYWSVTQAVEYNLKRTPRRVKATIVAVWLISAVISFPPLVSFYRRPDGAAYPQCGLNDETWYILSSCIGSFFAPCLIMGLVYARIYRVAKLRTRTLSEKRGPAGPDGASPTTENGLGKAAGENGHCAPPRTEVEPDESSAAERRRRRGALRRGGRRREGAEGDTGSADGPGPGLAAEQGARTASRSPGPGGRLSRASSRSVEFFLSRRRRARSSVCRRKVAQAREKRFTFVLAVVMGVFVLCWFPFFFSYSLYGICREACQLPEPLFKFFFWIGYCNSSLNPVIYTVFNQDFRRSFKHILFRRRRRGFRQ
T3 sequence (P19328 whole entry): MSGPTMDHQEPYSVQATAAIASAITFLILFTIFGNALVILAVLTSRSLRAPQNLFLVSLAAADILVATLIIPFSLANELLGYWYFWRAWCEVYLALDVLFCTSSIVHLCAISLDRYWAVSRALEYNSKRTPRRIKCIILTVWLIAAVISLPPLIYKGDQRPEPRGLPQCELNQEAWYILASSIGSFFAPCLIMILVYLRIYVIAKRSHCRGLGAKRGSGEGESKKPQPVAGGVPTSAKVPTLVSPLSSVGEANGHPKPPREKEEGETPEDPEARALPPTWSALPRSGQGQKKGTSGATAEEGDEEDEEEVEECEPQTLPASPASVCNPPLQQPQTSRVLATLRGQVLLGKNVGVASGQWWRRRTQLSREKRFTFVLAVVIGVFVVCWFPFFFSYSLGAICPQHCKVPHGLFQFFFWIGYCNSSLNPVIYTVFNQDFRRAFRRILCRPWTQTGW
T3 sequence (P22909 whole entry): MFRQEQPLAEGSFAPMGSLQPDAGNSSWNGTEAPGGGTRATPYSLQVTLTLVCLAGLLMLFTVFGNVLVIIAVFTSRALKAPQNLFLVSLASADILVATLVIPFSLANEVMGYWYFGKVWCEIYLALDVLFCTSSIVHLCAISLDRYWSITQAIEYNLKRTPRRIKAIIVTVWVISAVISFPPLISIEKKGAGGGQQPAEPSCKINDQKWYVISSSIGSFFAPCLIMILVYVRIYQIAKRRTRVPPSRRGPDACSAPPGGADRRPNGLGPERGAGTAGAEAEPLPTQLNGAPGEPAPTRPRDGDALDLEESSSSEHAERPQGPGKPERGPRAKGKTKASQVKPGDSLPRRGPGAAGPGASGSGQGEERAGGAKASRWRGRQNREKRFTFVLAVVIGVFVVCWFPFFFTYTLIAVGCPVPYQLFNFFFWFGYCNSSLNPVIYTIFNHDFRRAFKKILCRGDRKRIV

[5] = target: D(1A) dopamine receptor (Rattus norvegicus, UniProt P18901); assay: Displacement of [3H]SCH-23390 from dopamine D1 receptor in rat striatum after 15 mins by liquid scintillation counting; summary of the method: as §1
[6] = target: D(2) dopamine receptor (Rattus norvegicus, UniProt P61169); assay: Displacement of [3H]spiperone from dopamine D2 receptor in rat striatum after 15 mins by liquid scintillation counting; summary of the method: as §1
[7] = target: T4, Adrenergic receptor alpha-1 (Rattus norvegicus, UniProt P15823+P23944+P43140); assay: Displacement of [3H]prazosin from alpha1 adrenergic receptor in rat striatum after 30 mins by liquid scintillation counting; conditions: in the assay text read “rat brain cortex” for “rat striatum”; summary of the method: as §1
T4 sequence (P15823 whole entry): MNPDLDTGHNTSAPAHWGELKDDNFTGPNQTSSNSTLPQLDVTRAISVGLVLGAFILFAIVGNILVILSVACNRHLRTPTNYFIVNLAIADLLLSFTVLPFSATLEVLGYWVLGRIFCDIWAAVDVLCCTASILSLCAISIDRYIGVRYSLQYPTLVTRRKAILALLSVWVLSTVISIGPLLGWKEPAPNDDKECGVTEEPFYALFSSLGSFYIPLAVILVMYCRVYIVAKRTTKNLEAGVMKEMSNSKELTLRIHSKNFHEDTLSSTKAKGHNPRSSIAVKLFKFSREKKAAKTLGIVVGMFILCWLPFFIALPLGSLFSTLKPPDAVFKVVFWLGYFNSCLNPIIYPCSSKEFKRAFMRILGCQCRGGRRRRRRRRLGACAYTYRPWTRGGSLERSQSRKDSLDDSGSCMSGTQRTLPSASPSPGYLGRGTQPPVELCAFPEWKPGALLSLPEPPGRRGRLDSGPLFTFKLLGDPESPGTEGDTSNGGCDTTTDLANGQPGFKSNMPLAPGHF
T4 sequence (P23944 whole entry): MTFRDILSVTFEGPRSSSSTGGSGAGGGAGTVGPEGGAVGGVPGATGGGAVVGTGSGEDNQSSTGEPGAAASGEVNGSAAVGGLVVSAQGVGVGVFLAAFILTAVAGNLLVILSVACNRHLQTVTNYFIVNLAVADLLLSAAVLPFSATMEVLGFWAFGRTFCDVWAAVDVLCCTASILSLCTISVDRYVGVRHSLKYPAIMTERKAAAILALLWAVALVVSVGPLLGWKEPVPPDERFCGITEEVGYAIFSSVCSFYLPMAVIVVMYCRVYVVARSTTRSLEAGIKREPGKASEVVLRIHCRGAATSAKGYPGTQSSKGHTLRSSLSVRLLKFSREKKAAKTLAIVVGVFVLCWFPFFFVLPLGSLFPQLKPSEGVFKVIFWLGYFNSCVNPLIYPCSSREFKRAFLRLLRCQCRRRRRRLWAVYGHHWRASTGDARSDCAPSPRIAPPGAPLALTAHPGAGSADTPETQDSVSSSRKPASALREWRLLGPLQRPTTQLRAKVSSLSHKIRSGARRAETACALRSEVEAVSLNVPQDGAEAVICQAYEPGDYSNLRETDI
T4 sequence (P43140 whole entry): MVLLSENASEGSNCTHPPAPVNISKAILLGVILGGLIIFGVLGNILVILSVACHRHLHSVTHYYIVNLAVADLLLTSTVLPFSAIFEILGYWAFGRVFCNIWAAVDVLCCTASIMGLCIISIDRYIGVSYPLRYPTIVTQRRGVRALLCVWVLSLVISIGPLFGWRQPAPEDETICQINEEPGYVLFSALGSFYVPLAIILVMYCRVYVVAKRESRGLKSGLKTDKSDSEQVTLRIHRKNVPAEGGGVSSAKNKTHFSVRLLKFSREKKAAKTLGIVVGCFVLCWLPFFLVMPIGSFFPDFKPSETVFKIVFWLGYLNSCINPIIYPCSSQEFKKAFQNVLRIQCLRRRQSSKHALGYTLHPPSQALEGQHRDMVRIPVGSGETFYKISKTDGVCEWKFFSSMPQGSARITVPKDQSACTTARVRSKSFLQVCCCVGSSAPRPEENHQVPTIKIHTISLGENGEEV

Chain of D(1A) dopamine receptor (P18901 whole entry): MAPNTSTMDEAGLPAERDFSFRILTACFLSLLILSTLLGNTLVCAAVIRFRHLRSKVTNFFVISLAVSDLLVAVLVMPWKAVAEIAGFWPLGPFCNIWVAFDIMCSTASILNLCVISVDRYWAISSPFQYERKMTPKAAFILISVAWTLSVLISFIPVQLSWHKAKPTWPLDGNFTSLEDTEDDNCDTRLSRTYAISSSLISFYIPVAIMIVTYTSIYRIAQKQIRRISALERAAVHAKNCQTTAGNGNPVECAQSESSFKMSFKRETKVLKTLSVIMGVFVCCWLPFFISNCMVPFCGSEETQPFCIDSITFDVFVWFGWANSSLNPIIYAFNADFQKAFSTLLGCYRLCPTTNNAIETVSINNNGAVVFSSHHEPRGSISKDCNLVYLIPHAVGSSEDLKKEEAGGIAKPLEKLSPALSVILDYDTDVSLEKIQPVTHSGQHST
Chain of 5-hydroxytryptamine receptor 2A (P14842 whole entry): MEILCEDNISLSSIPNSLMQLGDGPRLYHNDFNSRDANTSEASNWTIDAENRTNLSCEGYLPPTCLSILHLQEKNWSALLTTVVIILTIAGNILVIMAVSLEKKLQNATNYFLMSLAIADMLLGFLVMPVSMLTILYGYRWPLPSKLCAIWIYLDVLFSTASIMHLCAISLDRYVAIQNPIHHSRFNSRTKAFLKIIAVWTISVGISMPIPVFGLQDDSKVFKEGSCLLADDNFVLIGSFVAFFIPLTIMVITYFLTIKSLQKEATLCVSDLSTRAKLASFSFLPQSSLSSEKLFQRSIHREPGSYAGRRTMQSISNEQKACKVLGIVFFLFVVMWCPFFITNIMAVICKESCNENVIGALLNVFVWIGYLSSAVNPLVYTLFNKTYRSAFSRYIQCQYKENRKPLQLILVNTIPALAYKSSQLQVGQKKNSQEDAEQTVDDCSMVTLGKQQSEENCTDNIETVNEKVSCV
Chain of D(2) dopamine receptor (P61169 whole entry): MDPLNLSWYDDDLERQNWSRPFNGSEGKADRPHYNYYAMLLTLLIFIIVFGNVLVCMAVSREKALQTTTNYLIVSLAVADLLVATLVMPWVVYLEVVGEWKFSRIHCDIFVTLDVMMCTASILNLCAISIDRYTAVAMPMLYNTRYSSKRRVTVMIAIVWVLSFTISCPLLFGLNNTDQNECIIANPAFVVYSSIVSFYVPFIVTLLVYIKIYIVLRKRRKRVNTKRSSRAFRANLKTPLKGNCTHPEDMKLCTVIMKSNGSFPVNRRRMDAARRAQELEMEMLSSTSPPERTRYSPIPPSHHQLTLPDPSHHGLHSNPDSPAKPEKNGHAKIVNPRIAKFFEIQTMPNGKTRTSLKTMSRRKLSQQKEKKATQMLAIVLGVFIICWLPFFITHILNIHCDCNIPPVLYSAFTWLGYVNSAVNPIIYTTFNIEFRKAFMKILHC

| SMILES | Ki [1] | Ki [2] | Ki [3] | Ki ([2]; read-out: Ki) | Ki ([3]; read-out: Ki) | Ki [4] | Ki [5] | Ki [6] | Ki [7] | Ki ([1]; read-out: Ki) |
| --- | --- | --- | --- | --- | --- | --- | --- | --- | --- | --- |
| C=CCN1CCN(CCCN/C(=N\C#N)c2ccncc2)CC1 | Not Active | Not Active | Not Active |  |  |  |  |  |  |  |
| COCCN1CCN(CCCN/C(=N\C#N)c2ccncc2)CC1 | Not Active |  | Not Active | > 10 µM |  |  |  |  |  |  |
| CCOCCN1CCN(CCCN/C(=N\C#N)c2ccncc2)CC1 | Not Active | Not Active |  |  | > 10000 nM |  |  |  |  |  |
| N#C/N=C(\NCCCN1CCN(c2cccc(C(F)(F)F)c2)CC1)c1ccncc1 | Not Active |  |  | 0.0321 µM | 141 nM |  |  |  |  |  |
| N#C/N=C(\NCCCN1CCN(c2ncccn2)CC1)c1ccncc1 | Not Active | Not Active |  |  | 172 nM |  |  |  |  |  |
| N#C/N=C(\NCCCN1CCN(c2ccccn2)CC1)c1ccncc1 | Not Active | Not Active |  |  | 0.038 nM | > 10 µM | > 10 µM | > 10 µM | > 10 µM |  |
| COc1ccc(N2CCN(CCCN/C(=N\C#N)c3ccncc3)CC2)cc1 | Not Active |  |  | > 10 µM | > 10000 nM |  |  |  |  |  |
| N#C/N=C(\NCCCN1CCN(Cc2ccc3c(c2)OCO3)CC1)c1ccncc1 | Not Active |  |  | > 10 µM | > 10000 nM |  |  |  |  |  |
| N#C/N=C(\NCCCN1CCN(C(=O)c2ccco2)CC1)c1ccncc1 | Not Active |  |  | > 10 µM | > 10000 nM |  |  |  |  |  |

The next lines start with the values.

| Ki [1] | Ki [2] | Ki [3] | Ki ([2]; read-out: Ki) | Ki ([3]; read-out: Ki) | Ki [4] | Ki [5] | Ki [6] | Ki [7] | Ki ([1]; read-out: Ki) | SMILES |
| --- | --- | --- | --- | --- | --- | --- | --- | --- | --- | --- |
| Not Active |  |  | > 10 µM | 6.17 nM | > 10 µM | 1.63 µM | > 10 µM | 0.912 µM |  | N#C/N=C(\NCCCN1CCN(c2cccc(Cl)c2)CC1)c1ccncc1 |
|  |  |  | 1.9 µM | 21.3 nM | 0.516 µM | > 10 µM | > 10 µM | 0.19 µM | 0.0115 µM | CCOc1ccccc1N1CCN(CCCN/C(=N\C#N)c2ccncc2)CC1 |
| Not Active |  | Not Active | > 10 µM |  |  |  |  |  |  | N#C/N=C(\NCCCN1CCN(c2ccccc2C#N)CC1)c1ccncc1 |
| Not Active |  |  | > 10 µM | 101 nM |  |  |  |  |  | Cc1cccc(N2CCN(CCCN/C(=N\C#N)c3ccncc3)CC2)c1C |
| Not Active |  |  | > 10 µM | 166 nM |  |  |  |  |  | N#C/N=C(\NCCCN1CCN(c2ccccc2Cl)CC1)c1ccncc1 |
| Not Active |  |  | > 10 µM | 1.47 nM | 2.57 µM | > 10 µM | > 10 µM | > 10 µM |  | COc1ccccc1N1CCN(CCCN/C(=N\C#N)c2ccncc2)CC1 |
